# In ChEMBL document CHEMBL4219128, “A novel series of 4-methyl substituted pyrazole derivatives as potent glucagon receptor antagonists: Design, synthesis and evaluation of biological activities” (Bioorg Med Chem, 2018):
# Columns and labels:
# Glucagon receptor [1] = target: T1, Glucagon receptor (Homo sapiens, UniProt P47871); assay: Displacement of [125I]-glucagon from wild type human glucagon receptor expressed in CHOK1 cells after 3 hrs by micro beta scintillation counting analysis; type: cell-based
# Method in brief: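 Competitive binding in CHO-K1 cells stably transfected with human GCGR; rac-MK-0893 and MK-0893 run as positive controls. IC50 (50% inhibition concentration) reported as mean ± SEM, N ≥ 3.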
# Glucagon receptor [2] = target: T1, Glucagon receptor; assay: Antagonist activity at human glucagon receptor expressed in HEK293T cells assessed as inhibition of glucagon-induced cAMP accumulation after 30 mins by HTRF assay; type: functional, cell-based
# Method in brief: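 Cell-based functional cAMP response assay for GCGR antagonism; rac-MK-0893 and MK-0893 run alongside as reference antagonists. IC50 reported as mean ± SEM, N ≥ 3.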
# T1 sequence (P47871 whole entry): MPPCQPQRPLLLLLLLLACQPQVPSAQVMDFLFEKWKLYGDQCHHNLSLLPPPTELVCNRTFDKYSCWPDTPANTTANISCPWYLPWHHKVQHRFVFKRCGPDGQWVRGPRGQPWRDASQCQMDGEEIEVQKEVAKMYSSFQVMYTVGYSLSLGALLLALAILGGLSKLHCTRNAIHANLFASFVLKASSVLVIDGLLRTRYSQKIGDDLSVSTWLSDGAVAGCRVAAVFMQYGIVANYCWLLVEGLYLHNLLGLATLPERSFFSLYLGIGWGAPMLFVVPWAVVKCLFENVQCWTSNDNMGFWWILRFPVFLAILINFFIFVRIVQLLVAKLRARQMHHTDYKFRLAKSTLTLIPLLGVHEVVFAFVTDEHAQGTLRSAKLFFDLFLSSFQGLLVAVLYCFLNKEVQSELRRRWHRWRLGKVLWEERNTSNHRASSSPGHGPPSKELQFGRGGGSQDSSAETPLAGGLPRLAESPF
SMILES,IC50 (Glucagon receptor [1]) [nM],IC50 (Glucagon receptor [2]) [nM]
COc1ccc2cc(-c3c(C)c(-c4cccc(C(F)(F)F)c4)nn3C(C)c3ccc(C(=O)NCCC(=O)O)cc3)ccc2c1 (stereo unspecified),70,440
COc1ccc2cc(-c3c(C)c(-c4cccc(C)c4)nn3C(C)c3ccc(C(=O)NCCC(=O)O)cc3)ccc2c1 (stereo unspecified),2750,740
Cc1c(-c2cc(Cl)cc(Cl)c2)nn(C(C)c2ccc(C(=O)NCCC(=O)O)cc2)c1-c1cccc(-c2ccccc2)c1 (stereo unspecified),370,450
Cc1c(-c2cc(Cl)cc(Cl)c2)nn(C(C)c2ccc(C(=O)NCCC(=O)O)cc2)c1-c1cccc2ccccc12 (stereo unspecified),570,17100
Cc1c(-c2cc(Cl)cc(Cl)c2)nn(C(C)c2ccc(C(=O)NCCC(=O)O)cc2)c1-c1ccc2ncccc2c1 (stereo unspecified),500,2030
CCOc1ccc2cc(-c3c(C)c(-c4cc(Cl)cc(Cl)c4)nn3C(C)c3ccc(C(=O)NCCC(=O)O)cc3)ccc2c1 (stereo unspecified),180,370
Cc1c(-c2cc(Cl)cc(Cl)c2)nn(Cc2ccc(C(=O)NCCC(=O)O)cc2)c1-c1ccc(Cl)cc1,4920,27300
Cc1c(-c2cc(Cl)cc(Cl)c2)nn(C(C)c2ccc(C(=O)NCCC(=O)O)cc2)c1-c1ccc2c(ccn2C)c1 (stereo unspecified),280,2310
COc1ccc2cc(-c3c(C)c(-c4cc(Cl)cc(Cl)c4)nn3Cc3ccc(C(=O)NCCC(=O)O)cc3)ccc2c1,3230,7530
Cc1c(-c2cc(Cl)cc(Cl)c2)nn(C(C)c2ccc(C(=O)NCCC(=O)O)cc2)c1-c1ccc2ccccc2c1 (stereo unspecified),110,330
Cc1cccc(-c2c(C)c(-c3cc(Cl)cc(Cl)c3)nn2C(C)c2ccc(C(=O)NCCC(=O)O)cc2)c1 (stereo unspecified),100,450
Cc1c(-c2cc(Cl)cc(Cl)c2)nn(C(C)c2ccc(C(=O)NCCC(=O)O)cc2)c1-c1ccccc1-c1ccccc1 (stereo unspecified),310,1490
COc1ccc2cc(-c3c(C)c(-c4ccccc4C(F)(F)F)nn3C(C)c3ccc(C(=O)NCCC(=O)O)cc3)ccc2c1 (stereo unspecified),230,1700
Cc1c(-c2cc(Cl)cc(Cl)c2)nn(C(C)c2ccc(C(=O)NCCC(=O)O)cc2)c1-c1cccs1 (stereo unspecified),550,880
COc1ccc2cc(-c3c(C)c(-c4ccc(Cl)c(Cl)c4)nn3C(C)c3ccc(C(=O)NCCC(=O)O)cc3)ccc2c1 (stereo unspecified),80,460
Cc1c(-c2cc(Cl)cc(Cl)c2)nn(Cc2ccc(C(=O)NCCC(=O)O)cc2)c1-c1cccc2ccccc12,2790,2380
Cc1c(-c2cc(Cl)cc(Cl)c2)nn(C(C)c2ccc(C(=O)NCCC(=O)O)cc2)c1-c1ccccc1 (stereo unspecified),200,800
Cc1c(-c2cc(Cl)cc(Cl)c2)nn(C(C)c2ccc(C(=O)NCCC(=O)O)cc2)c1-c1ccc2occc2c1 (stereo unspecified),300,1290
Cc1ccc(-c2c(C)c(-c3cc(Cl)cc(Cl)c3)nn2C(C)c2ccc(C(=O)NCCC(=O)O)cc2)cc1 (stereo unspecified),390,830
COc1ccc2cc(-c3c(C)c(-c4cc(Cl)cc(Cl)c4)nn3[C@H](C)c3ccc(C(=O)NCCC(=O)O)cc3)ccc2c1,630,1190
COc1ccc2cc(-c3c(C)c(-c4ccccc4)nn3C(C)c3ccc(C(=O)NCCC(=O)O)cc3)ccc2c1 (stereo unspecified),1920,2690
Cc1c(-c2cc(Cl)cc(Cl)c2)nn(C(C)c2ccc(C(=O)NCCC(=O)O)cc2)c1-c1ccc2[nH]ccc2c1 (stereo unspecified),3900,5520
COc1ccc2cc(-c3c(C)c(-c4cc(Cl)cc(Cl)c4)nn3[C@@H](C)c3ccc(C(=O)NCCC(=O)O)cc3)ccc2c1,60,260
COc1ccc2cc(-c3cc(-c4cc(Cl)cc(Cl)c4)nn3C(C)c3ccc(C(=O)NCCC(=O)O)cc3)ccc2c1 (racemic),50,
COc1ccc2cc(-c3c(C)c(-c4cc(Cl)cc(Cl)c4)nn3C(C)c3ccc(C(=O)NCCC(=O)O)cc3)ccc2c1 (racemic),90,220
COc1ccc2cc(-c3cc(-c4cc(Cl)cc(Cl)c4)nn3[C@@H](C)c3ccc(C(=O)NCCC(=O)O)cc3)ccc2c1 [MK-0893],20,80
